Laboratory results: ChEMBL document CHEMBL4400583, “Camporidines A and B: Antimetastatic and Anti-inflammatory Polyketide Alkaloids from a Gut Bacterium of Camponotus kiusiuensis” (J Nat Prod, 2019)
Values after ≈ are worked out from the molar mass of the structure shown. Active and inactive are the calls of the source. The calls are words filed in the database; no cut-off is given here.

Legend:
[1] = test system: Salmonella enterica; assay: Antibacterial activity against Salmonella enterica; format: functional
[2] = test system: Trichophyton rubrum; assay: Antifungal activity against Trichophyton rubrum; format: functional
[3] = test system: MDA-MB-231; assay: Antiinvasive activity against human MDA-MB-231 cells at 40 uM after 48 hrs by crystal violet staining based microscopic method relative to control; format: functional
Outline: (§1)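 Cell invasion assay with MDA-MB-231 human breast cancer cells exposed to 20 or 40 μM compound, sunitinib as positive control. Invasion decrease is relative to untreated control, given as mean ± SD of n = 3, with significance versus control.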

[4] = test system: MDA-MB-231; assay: Antimigratory activity against human MDA-MB-231 cells at 40 uM after 48 hrs by wound healing assay relative to control; format: functional
Outline: (§2)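 Wound healing (scratch) assay on MDA-MB-231 human breast cancer cells, compound at 20 and 40 μM, sunitinib as positive control. Migration was expressed relative to untreated control as mean ± SD (n = 3), with significance versus control.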

[5] = test system: Candida albicans; assay: Antifungal activity against Candida albicans; format: functional
[6] = test system: Staphylococcus aureus; assay: Antibacterial activity against Staphylococcus aureus; format: functional
[7] = test system: RAW264.7; assay: Antiinflammatory activity in mouse RAW264.7 cells assessed as inhibition of LPS-induced nitric oxide production preincubated for 1 hr followed by LPS addition and measured on next day by Griess reagent based assay; format: functional, cell-based
Outline: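 Mouse macrophages treated with compound, then stimulated with LPS to induce nitric oxide production (iNOS assay). NO suppression was read against LPS-only cells and expressed as IC50. 2-Amino-5,6-dihydro-6-methyl-4H-1,3-thiazine (AMT) was the positive control.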

[8] = test system: MDA-MB-231; assay: Antimigratory activity against human MDA-MB-231 cells after 48 hrs by wound healing assay; format: functional, cell-based; outline: as §2
[9] = test system: MDA-MB-231; assay: Antimigratory activity against human MDA-MB-231 cells at 20 uM after 48 hrs by wound healing assay relative to control; format: functional; outline: as §2
[10] = test system: Enterococcus faecalis; assay: Antibacterial activity against Enterococcus faecalis; format: functional
[11] = test system: Trichophyton mentagrophytes; assay: Antifungal activity against Trichophyton mentagrophytes; format: functional
[12] = test system: MDA-MB-231; assay: Antiinvasive activity against human MDA-MB-231 cells at 20 uM after 48 hrs by crystal violet staining based microscopic method relative to control; format: functional; outline: as §1
[13] = test system: Klebsiella pneumoniae; assay: Antibacterial activity against Klebsiella pneumoniae; format: functional
[14] = test system: A549; assay: Antiproliferative activity against human A549 cells after 72 hrs by SRB assay; format: functional, cell-based
[15] = test system: HCT-116; assay: Antiproliferative activity against human HCT116 cells after 72 hrs by SRB assay; format: functional, cell-based
[16] = test system: Aspergillus fumigatus; assay: Antifungal activity against Aspergillus fumigatus; format: functional
[17] = test system: MDA-MB-231; assay: Antiproliferative activity against human MDA-MB-231 cells after 72 hrs by SRB assay; format: functional, cell-based
[18] = organism: Homo sapiens; assay: Antiproliferative activity against human SNU538 cells after 72 hrs by SRB assay; format: functional, cell-based
[19] = test system: RAW264.7; assay: Cytotoxicity against LPS-induced mouse RAW264.7 cells assessed as reduction in cell viability up to 80 uM by MTT assay; format: cell-based
Outline: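 Viability of mouse macrophages after co-exposure to LPS and compound, measured by MTT assay. This was run alongside the LPS-induced NO suppression assay to check for cytotoxicity.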

[20] = test system: MCF-10A; assay: Antiproliferative activity against human MCF10A cells after 72 hrs by SRB assay; format: cell-based
[21] = test system: SK-HEP1; assay: Antiproliferative activity against human SKHEP1 cells after 72 hrs by SRB assay; format: functional, cell-based
[22] = test system: Enterococcus faecium; assay: Antibacterial activity against Enterococcus faecium; format: functional
[23] = test system: Escherichia coli; assay: Antibacterial activity against Escherichia coli; format: functional

| MIC [1] [µM] | MIC [2] [µM] | MIC [5] [µM] | MIC [6] [µM] | IC50 [7] [µM] | MIC [10] [µM] | MIC [11] [µM] | MIC [13] [µM] | MIC [16] [µM] | Structure (SMILES) | Activity [3] | Activity [4] | Activity [9] | Activity [12] | Activity [14] | Activity [15] | Activity [17] | Activity [18] | Activity [19] | Activity [20] | Activity [21] | also measured |
| --- | --- | --- | --- | --- | --- | --- | --- | --- | --- | --- | --- | --- | --- | --- | --- | --- | --- | --- | --- | --- | --- |
| 64 (≈ 19.4 µg/mL) | > 128 | > 128 | 64 (≈ 19.4 µg/mL) | 16.9 | 64 (≈ 19.4 µg/mL) | > 128 | 64 (≈ 19.4 µg/mL) | > 128 | CCCCCC[C@H]1CN[C@H]2C=C/C(=C\C=C\C(=O)O)[C@]23O[C@H]13 | 36% | 73% | 50% | 20% | inactive | inactive | inactive | inactive | Non-Toxic | Non-Toxic | inactive | Activity [8]: Dose-dependent effect; MIC [22]: 64 µM (≈ 19.4 µg/mL); MIC [23]: 64 µM (≈ 19.4 µg/mL) |
| 64 (≈ 20.4 µg/mL) | > 128 | > 128 | 64 (≈ 20.4 µg/mL) | 83 | 64 (≈ 20.4 µg/mL) | > 128 | 64 (≈ 20.4 µg/mL) | > 128 | CCCCCC[C@H]1CN(O)[C@H]2C=C/C(=C\C=C\C(=O)O)[C@]23O[C@H]13 | inactive | inactive | inactive | inactive | inactive | inactive | inactive | inactive | Non-Toxic | Non-Toxic | inactive | MIC [22]: 64 µM (≈ 20.4 µg/mL); MIC [23]: 64 µM (≈ 20.4 µg/mL) |
